ChEMBL document CHEMBL1130429 (J Med Chem, 1997)

Tests used:
[1] = target: T1, Sodium-dependent dopamine transporter (Rattus norvegicus, UniProt P23977); assay: Binding affinity for dopamine transporter was determined in rat striatal membrane; format: cell membranes, Striatum
[2] = target: Dopamine receptor D2 and D3 (Rattus norvegicus, UniProt P19020+P61169); assay: In vitro binding affinity for D2/D3 receptors in rat striatal homogenates by [125I]NCQ298 displacement.
[3] = target: T2, Sodium-dependent serotonin transporter (Rattus norvegicus, UniProt P31652); assay: Binding affinity for serotonin transporter was determined in rat cortical membrane; format: cell membranes
Sigma 2 receptor [4] = assay: Sigma 2 binding assay was done rat liver membrane, by labeling the binding site with [3H]-DTG (DuPont-NEN) in the presence of […]-pentazocine (100 nM)
In short: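 P2 membranes from male Sprague-Dawley rat liver (35 µg protein) with 3 nM [3H]DTG plus 100 nM unlabelled (+)-pentazocine to mask σ1, 50 mM Tris-HCl pH 8.0, 120 min, 25 °C; GF/B filtration; nonspecific with 5 µM DTG. IC50 in triplicate from 5-10 concentrations, Ki via Cheng-Prusoff (Kd 17.9 nM), mean ± SEM.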

Sigma 2 receptor [5] = assay: Sigma 2 binding assay was done rat liver membrane, by labeling the binding site with [3H]DTG (DuPont-NEN) in the presence of […]-pentazocine (100 nM)
[6] = target: T1, Sodium-dependent dopamine transporter; assay: Binding affinity for dopamine transporter was determined in rat striatal membrane.; format: cell membranes
[7] = target: T2, Sodium-dependent serotonin transporter; assay: Binding affinity for serotonin transporter was determined in rat cortical membrane.; format: cell membranes

T1 sequence (P23977 whole entry): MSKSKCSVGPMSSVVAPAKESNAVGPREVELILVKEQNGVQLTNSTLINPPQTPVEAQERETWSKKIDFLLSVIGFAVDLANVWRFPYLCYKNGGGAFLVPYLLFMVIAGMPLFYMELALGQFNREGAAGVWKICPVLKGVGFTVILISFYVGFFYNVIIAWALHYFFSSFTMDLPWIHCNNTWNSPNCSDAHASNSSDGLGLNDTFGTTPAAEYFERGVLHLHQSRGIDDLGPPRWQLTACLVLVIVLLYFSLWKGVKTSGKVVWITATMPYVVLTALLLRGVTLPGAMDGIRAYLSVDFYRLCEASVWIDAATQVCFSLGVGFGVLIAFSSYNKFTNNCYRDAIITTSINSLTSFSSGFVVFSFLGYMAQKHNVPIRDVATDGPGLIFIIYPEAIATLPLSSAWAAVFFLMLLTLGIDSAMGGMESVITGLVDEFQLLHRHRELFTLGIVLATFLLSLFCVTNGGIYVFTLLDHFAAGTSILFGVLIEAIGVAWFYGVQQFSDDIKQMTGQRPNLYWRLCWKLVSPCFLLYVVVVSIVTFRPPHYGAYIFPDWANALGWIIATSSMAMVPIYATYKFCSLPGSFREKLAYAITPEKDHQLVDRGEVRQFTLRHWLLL
T2 sequence (P31652 whole entry): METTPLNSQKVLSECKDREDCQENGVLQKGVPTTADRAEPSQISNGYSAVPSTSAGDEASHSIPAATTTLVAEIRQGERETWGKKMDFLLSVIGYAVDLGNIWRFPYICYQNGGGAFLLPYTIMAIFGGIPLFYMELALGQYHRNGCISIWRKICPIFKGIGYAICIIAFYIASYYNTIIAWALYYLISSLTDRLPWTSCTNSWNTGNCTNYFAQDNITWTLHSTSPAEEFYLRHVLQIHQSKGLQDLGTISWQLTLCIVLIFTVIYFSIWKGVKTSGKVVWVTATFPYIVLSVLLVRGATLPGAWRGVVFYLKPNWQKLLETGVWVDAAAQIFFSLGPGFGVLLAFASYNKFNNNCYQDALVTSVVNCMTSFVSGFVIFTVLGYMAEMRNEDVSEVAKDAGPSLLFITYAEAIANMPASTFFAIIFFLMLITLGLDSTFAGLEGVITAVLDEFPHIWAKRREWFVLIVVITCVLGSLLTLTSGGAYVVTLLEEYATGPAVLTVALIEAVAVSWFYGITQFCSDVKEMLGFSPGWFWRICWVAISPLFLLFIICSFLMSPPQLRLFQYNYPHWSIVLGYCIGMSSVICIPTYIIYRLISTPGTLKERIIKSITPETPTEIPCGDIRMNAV

O[C@H]1Cc2ccccc2C[C@@H]1N1C2CCC1CC(c1ccccc1)C2 (stereo partly specified) showed a Ki [1] of 1070 nM, a Ki [2] of 3385 nM and a Ki [3] of 1680 nM.
For O[C@@H](CN1CCC2(CCc3ccccc32)CC1)c1cccc(Br)c1, the Ki (Sigma 2 receptor [4]) was 12.7 nM and the Ki [2] was > 1000 nM.
In the case of CN1CC2(CCN(C[C@H](O)c3cccc(Br)c3)CC2)c2ccccc21, the Ki (Sigma 2 receptor [5]) is reported as 99.2 nM and the Ki [2] is reported as > 1000 nM.
For CN1CC2(CCN([C@@H]3CN(Cc4ccc(F)cc4)CC[C@H]3O)CC2)c2ccccc21, the Ki [2] was > 1000 nM.
OC(CN1C2CCC1CC(c1ccccc1)C2)c1ccccc1 (stereo unspecified) showed a Ki (Sigma 2 receptor [4]) of 32.7 nM and a Ki [1] of 41.5 nM.
Molecule O[C@H]1CCN(Cc2cccc(I)c2)C[C@@H]1N1C2CCC1CC(c1ccccc1)C2 (stereo partly specified) has a Ki (Sigma 2 receptor [4]) of 275 nM, a Ki [6] of 1070 nM and a Ki [7] of 4430 nM. The Ki [2] was 1967 nM.
Work on OC(CN1C2CCC1CC(c1ccccc1)C2)c1ccc(Cl)c(Cl)c1 (stereo unspecified) yielded a Ki (Sigma 2 receptor [4]) of 18.8 nM and a Ki [6] of 23.6 nM.
CN1CC2(CCN([C@@H]3CCCC[C@H]3O)CC2)c2ccccc21 was tested, and the Ki (Sigma 2 receptor [4]) was 357 nM and the Ki [2] was > 1000 nM.
With OC(CN1C2CCC1CC(c1ccccc1)C2)c1cccc(Br)c1 (stereo unspecified) the Ki (Sigma 2 receptor [4]) was 9.87 nM, the Ki [6] was 23.6 nM and the Ki [7] was 27 nM. The Ki [2] was 2658 nM.
For O[C@H]1CCN(Cc2ccc(F)cc2)C[C@@H]1N1C2CCC1CC(c1ccccc1)C2 (stereo partly specified), the Ki (Sigma 2 receptor [4]) was 260 nM, the Ki [6] was 4180 nM and the Ki [7] was 9200 nM. The Ki [2] was 8795 nM.
Work on OC(CCCN1C2CCC1CC(c1ccccc1)C2)c1ccc(F)cc1 (stereo unspecified) yielded a Ki [1] of 464 nM.
With O[C@@H]1CCN(Cc2cccc(I)c2)C[C@H]1N1CCC2(CCc3ccccc32)CC1 the Ki (Sigma 2 receptor [5]) was 224 nM and the Ki [2] was > 1000 nM.
With O[C@@H]1CCCC[C@H]1N1CCC2(CCc3ccccc32)CC1 the Ki (Sigma 2 receptor [5]) was 30 nM and the Ki [2] was > 1000 nM.
Molecule OC(CN1C2CCC1CC(c1ccccc1)C2)c1ccccc1Br (stereo unspecified) has a Ki (Sigma 2 receptor [4]) of 7.71 nM and a Ki [6] of 67.2 nM.
CN1CC2(CCN(C[C@H](O)Cc3ccc(Br)cc3)CC2)c2ccccc21 was tested, and the Ki (Sigma 2 receptor [5]) was 22.9 nM and the Ki [2] was > 1000 nM.
For O[C@H]1CCCC[C@@H]1N1C2CCC1CC(c1ccccc1)C2 (stereo partly specified), the Ki (Sigma 2 receptor [4]) was 118 nM, the Ki [1] was 2810 nM and the Ki [2] was > 38000 nM. For the same molecule, the Ki [3] was 3420 nM.
For OC(CN1C2CCC1CC(c1ccccc1)C2)c1c(Cl)cccc1Cl (stereo unspecified), the Ki (Sigma 2 receptor [4]) was 15.9 nM and the Ki [6] was 42 nM.
Molecule OC(CN1C2CCC1CC(c1ccccc1)C2)c1ccc(Br)cc1 (stereo unspecified) has a Ki (Sigma 2 receptor [4]) of 11.3 nM, a Ki [6] of 73.8 nM and a Ki [7] of 30.1 nM. It also gave a Ki [2] of 5092 nM.
For CN1CC2(CCN([C@@H]3Cc4ccccc4C[C@H]3O)CC2)c2ccccc21, the Ki [2] was > 1000 nM.
Work on O=C(CN1C2CCC1CC(c1ccccc1)C2)c1ccc(F)cc1 (stereo unspecified) yielded a Ki (Sigma 2 receptor [4]) of 73.3 nM and a Ki [6] of 222 nM.
In the case of OC(Cc1ccc(Br)cc1)CN1C2CCC1CC(c1ccccc1)C2 (stereo unspecified), the Ki (Sigma 2 receptor [4]) is reported as 4.95 nM, the Ki [1] is reported as 306 nM and the Ki [2] is reported as 1490 nM. The Ki [3] was 234 nM.
For O[C@H](Cc1ccc(Br)cc1)CN1CCC2(CCc3ccccc32)CC1, the Ki (Sigma 2 receptor [5]) was 8.8 nM and the Ki [2] was > 1000 nM.
CN1CC2(CCN([C@@H]3CN(Cc4cccc(I)c4)CC[C@H]3O)CC2)c2ccccc21 was tested, and the Ki (Sigma 2 receptor [5]) was 139 nM and the Ki [2] was > 1000 nM.
With O=C(CCCN1C2CCC1CC(c1ccccc1)C2)c1ccc(F)cc1 (stereo unspecified) the Ki (Sigma 2 receptor [4]) was 15.4 nM, the Ki [6] was 129 nM and the Ki [7] was 88.6 nM. For the same molecule, the Ki [2] was 16.3 nM.
Molecule O=C(CCCN1CCC2(CCc3ccccc32)CC1)c1ccc(F)cc1 has a Ki (Sigma 2 receptor [5]) of 3.3 nM.
CN1CC2(CCN(CCCC(=O)c3ccc(F)cc3)CC2)c2ccccc21 showed a Ki (Sigma 2 receptor [4]) of 60.8 nM and a Ki [2] of 56.5 nM.
With O[C@@H]1CCN(Cc2ccc(F)cc2)C[C@H]1N1CCC2(CCc3ccccc32)CC1 the Ki (Sigma 2 receptor [5]) was 67 nM and the Ki [2] was > 1000 nM.
For O[C@@H]1Cc2ccccc2C[C@H]1N1CCC2(CCc3ccccc32)CC1, the Ki [2] was > 1000 nM.
